Key:
[1] = biological target: T1, Sphingosine 1-phosphate receptor 1 (Homo sapiens, UniProt P21453); assay: Antagonist activity at S1P1 receptor expressed in HEK293 cells assessed as inhibition of S1P-induced cAMP response after 90 mins by spectrophotometry; type: functional, cell-based
[2] = biological target: T1, Sphingosine 1-phosphate receptor 1; assay: Antagonist activity at S1P1 receptor expressed in HEK293 cells assessed as inhibition of S1P-induced tango beta-arrestin recruitment preincubated for 30 mins prior S1P addition measured after 16 to 18 hrs by luciferase reporter gene assay; type: functional, cell-based
[3] = biological target: Sphingosine 1-phosphate receptor 2 (Homo sapiens, UniProt O95136); assay: Antagonist activity at S1P2 receptor expressed in HEK293 cells assessed as inhibition of S1P-induced tango beta-arrestin recruitment preincubated for 30 mins prior S1P addition measured after 16 to 18 hrs by luciferase reporter gene assay; type: functional, cell-based
[4] = biological target: Sphingosine 1-phosphate receptor 3 (Homo sapiens, UniProt Q99500); assay: Antagonist activity at S1P3 receptor expressed in HEK293 cells assessed as inhibition of S1P-induced tango beta-arrestin recruitment preincubated for 30 mins prior S1P addition measured after 16 to 18 hrs by luciferase reporter gene assay; type: functional, cell-based
[5] = Drug uptake in nu/nu homozygous mouse plasma at 100 mg/kg, po as a suspension in 10% NMP/corn oil after 4 hrs by HPLC/MS/MS analysis; type: ADME, organism-based; set-up: dose 100 mg/kg, route oral
Outline: (§1)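 Female Nu/Nu mice (~8 wk, 20-22 g) given a single 100 mpk oral dose at 10 mL/kg. Vehicles: 10% EtOH/45% or 40% PEG400/water + 1 molar equiv HCl, 10% EtOH/40% PEG400/20% Captisol + HCl, or 10% NMP/90% corn oil. Heparinized blood collected 1 and 4 h post-dose; plasma analysed by HPLC/MS/MS.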

[6] = Drug uptake in nu/nu homozygous mouse plasma at 100 mg/kg, po as a suspension in 10% NMP/corn oil after 24 hrs by HPLC/MS/MS analysis; type: ADME, organism-based; set-up: dose 100 mg/kg, route oral
[7] = biological target: Cytochrome P450 2C9 (Homo sapiens, UniProt P11712); assay: Inhibition of human CYP2C9 using tolbutamide as substrate by LC/MS/MS analysis; type: ADME
Outline: (§2)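 Pooled human liver microsomes in 100 mM potassium phosphate, pH 7.4, at 37 °C with 1000 µM NADPH for 15 min. Microsomes 0.15 mg/mL for CYP2C9 and CYP2D6, 0.25 mg/mL for CYP3A4. Inhibitor tested at six concentrations (0.2–50 µM). Reactions quenched with acetonitrile; metabolite measured by LC/MS/MS; IC50 from 4-parameter sigmoidal fit.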

[8] = biological target: Cytochrome P450 2D6 (Homo sapiens, UniProt P10635); assay: Inhibition of human CYP2D6 using bufuralol as substrate by LC/MS/MS analysis; type: ADME; outline: as §2
[9] = biological target: Cytochrome P450 3A4 (Homo sapiens, UniProt P08684); assay: Inhibition of human CYP3A4 using testosterone as substrate by LC/MS/MS analysis; type: ADME; outline: as §2
[10] = Antitumor activity against human MDA-MB-231T cells xenografted in athymic nude mouse assessed as tumor growth inhibition at 100 mg/kg, po qd for 14 days post implantation measured for 14 days; type: functional; conditions: 336 h, read-out: TGI
Outline: (§3)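 MDA-MB-231T cells grown in DMEM with 10% FBS. 1 x 10⁶ cells in ice-cold HBSS implanted into the mammary fat pad of female athymic nude (NCr) mice, 5-8 wk. Daily oral dosing at 10 mL/kg, solutions made fresh daily. Tumor weight measured twice weekly; TGI calculated against vehicle and staging-day weights; 2-tailed t-test, p<0.05.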

[11] = Metabolic stability of the compound in mouse liver microsomes assessed as compound oxidation measuring disappearance of compound at 15 uM after 30 mins by LC/MS/MS analysis; type: ADME, Microsome; conditions: read-out: Drug degradation
Outline: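 Incubated in duplicate for 30 min at 37 °C: 15 µM compound, 0.15% DMSO, 0.5 mg/mL mouse liver microsomes, 1 mM NADPH, 100 mM potassium phosphate pH 7.4. Stopped with acetonitrile containing 0.1% formic acid. Parent remaining measured by LC/MS/MS; disappearance calculated relative to no-NADPH controls.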

[12] = Antitumor activity against human MDA-MB-231T cells xenografted in athymic nude mouse assessed as tumor growth inhibition at 300 mg/kg, po qd for 14 days post implantation measured for 14 days; type: functional; conditions: 336 h, read-out: TGI; outline: as §3
[13] = tested on: Mus musculus; assay: Toxicity in athymic nude mouse xenografted with human MDA-MB-231T cells assessed as body weight loss at 300 mg/kg, po qd for 14 days post implantation measured for 14 days; type: organism-based; set-up: dose 300 mg/kg, route oral; conditions: in vivo, 336 h
Outline: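 Female NCr athymic nude mice bearing mammary fat pad MDA-MB-231T tumors (1 x 10⁶ cells). Dosed orally once daily at 10 mL/kg from fresh solutions. Body weights recorded daily; clinical signs and survival monitored daily.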

[14] = Drug uptake in nu/nu homozygous mouse plasma at 100 mg/kg, po as a solution in 10% EtOH/45% PEG400/water + 1:1 HCl after 1 hr by HPLC/MS/MS analysis; type: ADME, organism-based; set-up: dose 100 mg/kg, route oral; outline: as §1
[15] = Drug uptake in nu/nu homozygous mouse plasma at 100 mg/kg, po as a solution in 10% EtOH/45% PEG400/water + 1:1 HCl after 4 hrs by HPLC/MS/MS analysis; type: ADME, organism-based; set-up: dose 100 mg/kg, route oral; outline: as §1
[16] = Drug uptake in nu/nu homozygous mouse plasma at 100 mg/kg, po as a solution in 10% EtOH/40% PEG400/water + 1:1 HCl after 1 hr by HPLC/MS/MS analysis; type: ADME, organism-based; set-up: dose 100 mg/kg, route oral; outline: as §1
[17] = Drug uptake in nu/nu homozygous mouse plasma at 100 mg/kg, po as a solution in 10% EtOH/40% PEG400/water + 1:1 HCl after 4 hrs by HPLC/MS/MS analysis; type: ADME, organism-based; set-up: dose 100 mg/kg, route oral; outline: as §1
[18] = Drug uptake in nu/nu homozygous mouse plasma at 100 mg/kg, po as a suspension in 10% NMP/corn oil after 1 hr by HPLC/MS/MS analysis; type: ADME, organism-based; set-up: dose 100 mg/kg, route oral; outline: as §1

T1 sequence (P21453 whole entry): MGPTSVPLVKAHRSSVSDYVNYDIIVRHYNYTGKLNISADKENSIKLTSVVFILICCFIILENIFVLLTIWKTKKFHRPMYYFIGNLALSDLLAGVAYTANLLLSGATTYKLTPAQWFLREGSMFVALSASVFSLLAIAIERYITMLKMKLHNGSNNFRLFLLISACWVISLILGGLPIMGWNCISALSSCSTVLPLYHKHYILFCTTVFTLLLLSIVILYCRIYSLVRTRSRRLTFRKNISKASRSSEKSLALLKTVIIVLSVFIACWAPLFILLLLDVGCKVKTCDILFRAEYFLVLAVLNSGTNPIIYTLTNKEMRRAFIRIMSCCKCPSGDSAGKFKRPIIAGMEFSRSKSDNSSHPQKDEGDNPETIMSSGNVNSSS
Chain of Sphingosine 1-phosphate receptor 2 (O95136 whole entry): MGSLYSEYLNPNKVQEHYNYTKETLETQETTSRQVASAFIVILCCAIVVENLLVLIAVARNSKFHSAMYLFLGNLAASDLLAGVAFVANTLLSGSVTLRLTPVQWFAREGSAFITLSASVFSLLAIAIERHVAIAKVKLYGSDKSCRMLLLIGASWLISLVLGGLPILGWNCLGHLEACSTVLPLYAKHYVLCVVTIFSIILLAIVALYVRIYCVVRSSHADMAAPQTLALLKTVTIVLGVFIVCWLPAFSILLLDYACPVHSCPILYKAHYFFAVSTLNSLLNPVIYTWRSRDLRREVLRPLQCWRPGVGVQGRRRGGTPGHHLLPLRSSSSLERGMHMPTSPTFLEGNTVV
Chain of Sphingosine 1-phosphate receptor 3 (Q99500 whole entry): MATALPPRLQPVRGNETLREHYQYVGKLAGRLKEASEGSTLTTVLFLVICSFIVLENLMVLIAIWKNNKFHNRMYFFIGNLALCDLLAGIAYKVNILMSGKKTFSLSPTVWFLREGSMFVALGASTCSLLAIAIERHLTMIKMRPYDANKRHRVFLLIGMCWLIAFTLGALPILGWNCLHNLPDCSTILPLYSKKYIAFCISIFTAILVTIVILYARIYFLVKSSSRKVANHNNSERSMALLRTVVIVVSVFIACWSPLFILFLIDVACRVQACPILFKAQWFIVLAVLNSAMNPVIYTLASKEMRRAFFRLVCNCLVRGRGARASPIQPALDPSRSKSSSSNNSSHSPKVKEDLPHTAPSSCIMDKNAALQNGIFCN
Chain of Cytochrome P450 2C9 (P11712 whole entry): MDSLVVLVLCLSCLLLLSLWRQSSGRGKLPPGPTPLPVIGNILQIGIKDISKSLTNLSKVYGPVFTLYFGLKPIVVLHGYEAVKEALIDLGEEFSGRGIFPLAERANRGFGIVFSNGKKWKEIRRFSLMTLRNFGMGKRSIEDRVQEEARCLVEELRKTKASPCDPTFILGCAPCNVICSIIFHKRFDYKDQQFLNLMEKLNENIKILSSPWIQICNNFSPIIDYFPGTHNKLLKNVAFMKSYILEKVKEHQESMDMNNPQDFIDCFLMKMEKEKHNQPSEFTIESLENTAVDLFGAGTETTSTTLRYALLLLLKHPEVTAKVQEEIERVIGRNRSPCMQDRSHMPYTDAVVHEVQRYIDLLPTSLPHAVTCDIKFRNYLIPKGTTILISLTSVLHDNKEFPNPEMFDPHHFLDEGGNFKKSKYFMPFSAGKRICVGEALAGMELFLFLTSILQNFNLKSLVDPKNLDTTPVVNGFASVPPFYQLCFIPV
Chain of Cytochrome P450 2D6 (P10635 whole entry): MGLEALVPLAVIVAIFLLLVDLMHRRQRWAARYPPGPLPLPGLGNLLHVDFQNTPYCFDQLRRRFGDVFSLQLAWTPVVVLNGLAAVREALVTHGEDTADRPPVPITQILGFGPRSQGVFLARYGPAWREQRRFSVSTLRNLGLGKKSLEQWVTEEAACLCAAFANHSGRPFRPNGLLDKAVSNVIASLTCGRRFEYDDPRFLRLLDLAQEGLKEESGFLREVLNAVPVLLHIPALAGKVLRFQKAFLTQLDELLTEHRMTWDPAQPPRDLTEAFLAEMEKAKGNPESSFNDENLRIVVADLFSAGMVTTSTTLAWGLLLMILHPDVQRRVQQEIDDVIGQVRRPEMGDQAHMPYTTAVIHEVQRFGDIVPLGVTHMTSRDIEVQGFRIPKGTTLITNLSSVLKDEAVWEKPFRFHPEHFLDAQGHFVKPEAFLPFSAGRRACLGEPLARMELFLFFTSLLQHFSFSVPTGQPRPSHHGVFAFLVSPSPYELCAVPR
Chain of Cytochrome P450 3A4 (P08684 whole entry): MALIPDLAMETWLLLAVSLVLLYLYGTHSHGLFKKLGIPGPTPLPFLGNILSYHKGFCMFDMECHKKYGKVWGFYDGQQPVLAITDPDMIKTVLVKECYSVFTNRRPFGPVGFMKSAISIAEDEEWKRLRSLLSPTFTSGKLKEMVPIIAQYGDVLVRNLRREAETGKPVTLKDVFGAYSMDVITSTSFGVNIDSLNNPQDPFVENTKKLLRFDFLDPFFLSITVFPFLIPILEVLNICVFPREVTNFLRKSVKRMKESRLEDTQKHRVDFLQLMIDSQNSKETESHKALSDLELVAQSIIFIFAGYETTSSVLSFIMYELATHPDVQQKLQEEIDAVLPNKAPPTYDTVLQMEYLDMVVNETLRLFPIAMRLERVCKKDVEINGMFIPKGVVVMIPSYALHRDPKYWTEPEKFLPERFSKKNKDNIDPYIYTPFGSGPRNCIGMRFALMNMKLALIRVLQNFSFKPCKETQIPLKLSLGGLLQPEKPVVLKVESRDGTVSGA

`O=C(Cc1cc(Cl)ccc1Cl)N[C@@H](COCc1ccccc1)C(=O)Nc1ccc(Oc2ccccc2)cc1` showed an IC50 [1] of over 10000 nM.

Work on `CN(CC(=O)N[C@H](COCc1ccccc1)C(=O)Nc1ccc(Oc2ccccc2)cc1)C(=O)c1ccccc1` yielded an IC50 [1] of over 10000 nM.

For `O=C(Cc1cnc[nH]1)N[C@@H](COCc1ccccc1)C(=O)Nc1ccc(Oc2ccccc2)c(Cl)c1`, the IC50 [1] was 211 nM.

With `CN(C(=O)Cc1c[nH]cn1)[C@@H](COCc1ccccc1)C(=O)Nc1ccc(Oc2ccccc2)cc1` the IC50 [1] was 181 nM.

For `O=C(Cc1cnc[nH]1)N[C@@H](COCc1ccccc1)C(=O)Nc1ccc(-c2ccccc2)cc1`, the IC50 [1] was over 10000 nM.

With `O=C(Cc1cnc[nH]1)N[C@@H](COCc1ccccc1)C(=O)Nc1ccc(OC2CCCCC2)cc1` the IC50 [1] was 702 nM.

For `O=C(Cc1cnc[nH]1)N[C@@H](COCc1ccccc1)C(=O)Nc1ccc(Nc2ccccc2)cc1`, the IC50 [1] was 743 nM.

`O=C(Nc1ccc(Oc2ccc(F)cc2)cc1)[C@@H]1C[C@@H](Cc2ccc(F)cc2)CN1C(=O)Cn1nccn1` gave an IC50 [1] of 4.8 nM, an IC50 [2] of 21 nM and an IC50 [3] of over 10000 nM. For the same compound, the IC50 [4] was over 10000 nM, the concentration at 4 h [5] was 23 µM and the concentration at 24 h [6] was 2 µM. For the same compound, the IC50 [7] was 17400 nM, the IC50 [8] was over 50000 nM and the IC50 [9] was over 20000 nM. The inhibition in vivo at 100 mg/kg [10] was 60%.

`O=C(Cc1cnc[nH]1)N[C@@H](COCc1ccccc1)C(=O)Nc1ccc(Oc2ccc(Cl)cc2)cc1` showed an IC50 [1] of 32 nM, an IC50 [2] of 221 nM and an IC50 [3] of over 10000 nM. It also gave an IC50 [4] of over 10000 nM, a metabolised at 0.5 h, 15 µM [11] of 9% and an inhibition in vivo at 300 mg/kg [12] of 45%. For the same compound, the Activity [13] was “Non-toxic”, the concentration at 1 h [14] was 11 µM and the concentration at 4 h [15] was 11 µM.

Work on `O=C(Cc1c[nH]cn1)N[C@@H](COCc1ccccc1)C(=O)Nc1ccc(OCc2ccccc2)cc1` yielded an IC50 [1] of 152 nM.

In the case of `O=C(Cc1cnc[nH]1)N[C@@H](COCc1ccccc1)C(=O)Nc1ccc(Oc2ccccc2)cc1`, the IC50 [1] is reported as 33 nM, the concentration at 1 h [16] is reported as 5 µM and the concentration at 4 h [17] is reported as 3 µM. It also gave a concentration at 1 h [18] of 4.4 µM, a concentration at 4 h [5] of 0.3 µM and a metabolised at 0.5 h, 15 µM [11] of 28%.

`O=C(N[C@@H](COCc1ccccc1)C(=O)Nc1ccc(Oc2ccccc2)cc1)c1cnc[nH]1` showed an IC50 [1] of over 1000 nM.

Compound `O=C(Nc1ccc(Oc2ccc(F)cc2)cc1)[C@@H]1C[C@@H](Cc2ccccc2)CN1C(=O)Cc1cnc[nH]1` has an IC50 [1] of 84.7 nM, a concentration at 1 h [18] of 26.2 µM and a concentration at 4 h [5] of 9.8 µM. The IC50 [7] was under 205 nM, the IC50 [8] was 1180 nM and the IC50 [9] was 7150 nM.

`O=C(Cc1cnc[nH]1)N[C@@H](COCc1ccccc1)C(=O)Nc1ccc(Cc2ccccc2)cc1` gave an IC50 [1] of over 10000 nM.

`C[C@H](NC(=O)Cc1cnc[nH]1)C(=O)Nc1ccc(Oc2ccc(Cl)cc2)cc1` gave an IC50 [1] of 752 nM.

In the case of `O=C(Nc1ccc(Oc2ccc(F)cc2)cc1)[C@@H]1C[C@@H](c2ccccc2)CN1C(=O)Cn1cncn1`, the IC50 [1] is reported as 492 nM.

`O=C(Cc1cnc[nH]1)N[C@@H](COCc1ccccc1)C(=O)Nc1ccc(Oc2cccc(Cl)c2)cc1` showed an IC50 [1] of 96 nM.
